From ChEMBL document CHEMBL1687928, “Discovery, optimization, and pharmacological characterization of novel heteroaroylphenylureas antagonists of C-C chemokine ligand 2 function” (J Med Chem, 2011)
The source made the active and inactive calls. No cut-off for these calls is given here.

What was measured:
[1] = tested on: Mus musculus; experiment: Toxicity in ICR mouse assessed as increase in feeding behavior at 1000 mg/kg, po administered as single dose; assay type: organism-based; design: dose 1000 mg/kg, route oral; details: in vivo
[2] = AUC (0 to 24 hrs) in rat at 5 mg/kg, po; assay type: ADME, organism-based; design: time < 24 hr, dose 5 mg/kg, route oral; details: plasma
[3] = tested on: Mus musculus; experiment: Toxicity in ICR mouse at 30 mg/kg, po QD for 14 days; assay type: organism-based; design: dose 30 mg/kg, route oral; details: in vivo, 336 h
Procedure, shortened: (§1)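 Repeated-dose study in 6-week-old male ICR mice. Vehicle or 30, 100 or 300 mg/kg was given orally once daily for 14 days. Survival, behavior, body weight and liver enzymes (AST, ALT) were monitored.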

[4] = tested on: Mus musculus; experiment: Toxicity in ICR mouse assessed as vacuolar degeneration in liver at 300 mg/kg, po QD for 14 days; assay type: organism-based; design: dose 300 mg/kg, route oral; details: in vivo, 336 h
[5] = tested on: Mus musculus; experiment: Toxicity in ICR mouse assessed as CNS excitation at 1000 mg/kg, po administered as single dose; assay type: organism-based; design: dose 1000 mg/kg, route oral; details: in vivo
[6] = tested on: Mus musculus; experiment: Toxicity in ICR mouse assessed as increase in ALT level at 300 mg/kg, po QD for 14 days; assay type: organism-based; design: dose 300 mg/kg, route oral; details: in vivo, 336 h; procedure, shortened: as §1
[7] = Cmax in rat at 5 mg/kg, po; assay type: ADME, organism-based; design: dose 5 mg/kg, route oral; details: in vivo
[8] = Tmax in rat at 5 mg/kg, po; assay type: ADME, organism-based; design: dose 5 mg/kg, route oral; details: in vivo
Procedure, shortened: (§2)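 Rats, not fasted, received a single intravenous or oral dose.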

[9] = tested on: Rattus norvegicus; experiment: Oral bioavailability in rat at 5 mg/kg, po; assay type: ADME, organism-based; details: in vivo; procedure, shortened: as §2
[10] = tested on: Mus musculus; experiment: Toxicity in ICR mouse at 100 mg/kg, po administered as single dose; assay type: organism-based; design: dose 100 mg/kg, route oral; details: in vivo
[11] = Clearance in rat at 5 mg/kg, iv; assay type: ADME, organism-based; design: dose 5 mg/kg, route intravenous; details: in vivo
[12] = molecular target: CYP3A4 (Homo sapiens, UniProt P08684); experiment: Inhibition of CYP3A4 at 1 uM; assay type: ADME
Chain of CYP3A4 (P08684 whole entry): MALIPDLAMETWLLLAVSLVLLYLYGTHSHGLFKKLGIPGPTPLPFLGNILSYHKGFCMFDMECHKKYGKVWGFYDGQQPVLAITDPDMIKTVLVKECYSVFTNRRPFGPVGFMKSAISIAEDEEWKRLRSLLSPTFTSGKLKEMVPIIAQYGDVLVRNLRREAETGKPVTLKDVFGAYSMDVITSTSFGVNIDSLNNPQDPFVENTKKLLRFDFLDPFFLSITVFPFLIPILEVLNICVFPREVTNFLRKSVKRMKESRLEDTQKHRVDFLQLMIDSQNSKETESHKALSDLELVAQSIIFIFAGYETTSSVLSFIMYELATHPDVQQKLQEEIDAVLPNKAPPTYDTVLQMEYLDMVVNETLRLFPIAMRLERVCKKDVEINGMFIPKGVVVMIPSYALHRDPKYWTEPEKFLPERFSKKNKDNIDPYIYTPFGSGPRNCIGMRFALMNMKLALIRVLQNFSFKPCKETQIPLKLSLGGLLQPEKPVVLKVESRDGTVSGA

[13] = tested on: Rattus norvegicus; experiment: Inhibition of bone resorption in joints of collagen-induced arthritis Lewis rat model at 30 mg/kg, po BID for 28 days; assay type: functional, organism-based; design: dose 30 mg/kg
Procedure, shortened: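 Female Lewis SPF rats, 6 weeks old (n = 8/group). CIA was induced on day 0 by intradermal injection at the tail base of 900 μg bovine type II collagen in Freund's complete adjuvant, with a 450 μg boost on day 7. Compound in 5% gum arabic was given by gavage b.i.d. for 28 days from day 0. Hind-paw radiographs were taken on day 29 and scored blind from 0 to 4, averaging both legs. Two-tailed t test.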

[14] = Volume of distribution at steady state in rat at 5 mg/kg, iv; assay type: ADME, organism-based; design: dose 5 mg/kg, route intravenous; details: in vivo, read-out: Vdss; procedure, shortened: as §2
[15] = molecular target: T1, CYP2D6 (Homo sapiens, UniProt P10635); experiment: Inhibition of CYP2D6 at 100 uM; assay type: ADME
T1 sequence (P10635 whole entry): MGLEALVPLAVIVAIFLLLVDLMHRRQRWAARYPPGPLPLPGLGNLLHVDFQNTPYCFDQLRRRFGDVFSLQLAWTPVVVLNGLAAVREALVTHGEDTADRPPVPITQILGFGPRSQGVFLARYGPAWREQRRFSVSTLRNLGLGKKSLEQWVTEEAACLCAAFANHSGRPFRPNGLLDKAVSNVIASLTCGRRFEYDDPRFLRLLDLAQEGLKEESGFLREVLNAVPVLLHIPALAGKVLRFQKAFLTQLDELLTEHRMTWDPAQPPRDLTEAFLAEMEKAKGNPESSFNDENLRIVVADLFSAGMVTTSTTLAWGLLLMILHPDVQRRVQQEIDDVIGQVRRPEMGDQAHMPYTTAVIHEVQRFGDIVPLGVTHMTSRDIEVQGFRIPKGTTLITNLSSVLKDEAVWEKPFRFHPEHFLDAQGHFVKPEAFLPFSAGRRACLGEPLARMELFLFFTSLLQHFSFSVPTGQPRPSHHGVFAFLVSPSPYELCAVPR

[16] = Tmax in rat at 30 mg/kg, po; assay type: ADME, organism-based; design: dose 30 mg/kg, route oral; details: in vivo; procedure, shortened: as §2
[17] = organism: Mus musculus; experiment: Antiinflammatory activity in Freund's adjuvant-induced C57BL/6 mouse assessed as decrease in inflammatory cell infiltrates in spinal cord; assay type: functional, organism-based
Procedure, shortened: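 C57BL/6 mice were immunized s.c. with a MOG33-55 peptide emulsion and given pertussis vaccine (350 ng i.v.) right away and again 48 h later. From day 0, compound in 3% aqueous Tween 80 (4 mg/mL) or water was dosed orally b.i.d. Tissue cellular infiltrate was scored 0–5, from few small perivascular/meningeal infiltrates up to very large extensive infiltrate.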

[18] = tested on: Mus musculus; experiment: Toxicity in ICR mouse assessed as vacuolar degeneration in kidney at 300 mg/kg, po QD for 14 days; assay type: organism-based; design: dose 300 mg/kg, route oral; details: in vivo, 336 h
[19] = Half life in rat at 5 mg/kg, iv; assay type: ADME, organism-based; design: dose 5 mg/kg, route intravenous; details: in vivo
[20] = AUC (0 to 24 hrs) in rat at 5 mg/kg, iv; assay type: ADME, organism-based; design: time < 24 hr, dose 5 mg/kg, route intravenous; details: plasma
[21] = tested on: Mus musculus; experiment: Antiinflammatory activity in complete Freund's adjuvant-induced C57BL/6 mouse assessed as delay in autoimmune encephalomyelitis disease progression at 30 mg/kg, po BID; assay type: functional
Procedure, shortened: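 MOG33-55 peptide emulsion given subcutaneously to C57BL/6 mice, with intravenous pertussis vaccine (350 ng) right after and again 48 h later. Compound dissolved at 4 mg/mL in 3% aqueous Tween 80 (stored at 4 C), or water as vehicle, given orally b.i.d. from the day of immunization (day 0). Mice monitored daily for disease onset and clinical score (0–5 scale).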

[22] = tested on: Rattus norvegicus; experiment: Antiinflammatory activity in complete Freund's adjuvant-induced Lewis rat arthritis model assessed as inhibition of paw edema at 30 mg/kg, po BID; assay type: functional, organism-based; design: dose 30 mg/kg
Procedure, shortened: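 Female Lewis SPF rats, 6 weeks old (n = 8/group), received an intradermal right hind footpad injection of 100 μL PBS-emulsified Freund's complete adjuvant (10 mg/mL M. butyricum). From day 10, compound in 5% gum arabic or vehicle was gavaged b.i.d. for a further 18 days; methotrexate 3×/week was the positive control. Left hind-limb volume was read by plethysmometer on days 0, 8, 15, 21 and 28, as % increase over day 0.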

[23] = molecular target: T1, CYP2D6; experiment: Inhibition of CYP2D6 at 1 uM; assay type: ADME
[24] = Aqueous solubility of the compound at pH 7.4; assay type: physicochemical

Structure (SMILES): Cc1nn(C)c2nc(N(C)CCN(C)C)c(C(=O)NC(=O)Nc3cccc(OC(C)C)c3)cc12.Cl
- Activity [1]: Toxic
- AUC(0-t) at 24 h [2]: 1620 ng·h/mL
- Activity [3]: Non-toxic
- Activity [4]: Toxic
- Activity [5]: Toxic
- Activity [6]: Toxic
- Cmax [7]: 129 ng/mL
- Tmax [8]: 5 h
- F [9]: 60%
- Activity [10]: Non-toxic
- clearance [11]: 31.7 mL/min/kg
- inhibition at 1 µM [12]: 4%
- Activity [13]: Active
- Vd [14]: 9.9 L/kg
- inhibition at 100 µM [15]: 73%
- Tmax [16]: 3 h
- Activity [17]: Active
- Activity [18]: Toxic
- half-life [19]: 10 h
- AUC(0-t) at 24 h [20]: 2690 ng·h/mL
- Activity [21]: 32.7 days
- Activity [22]: Active
- inhibition at 1 µM [23]: -5%
- solubility [24]: 7.8 µg/mL
